Experimental data as given in the M2OR odorant receptor database.

Tests used:
Conditions in all cases: stereoisomer not certain
UniProt Q8VGX8 = molecular target: T1, UniProt Q8VGX8
T1 sequence (whole entry): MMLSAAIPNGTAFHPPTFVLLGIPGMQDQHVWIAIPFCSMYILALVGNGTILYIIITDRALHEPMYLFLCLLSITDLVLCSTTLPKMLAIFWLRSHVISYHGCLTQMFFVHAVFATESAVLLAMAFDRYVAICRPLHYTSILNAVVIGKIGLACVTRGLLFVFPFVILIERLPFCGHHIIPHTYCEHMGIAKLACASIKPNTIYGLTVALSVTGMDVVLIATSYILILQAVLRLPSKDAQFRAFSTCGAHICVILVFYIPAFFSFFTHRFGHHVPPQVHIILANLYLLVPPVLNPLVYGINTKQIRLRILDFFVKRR
In short: (§1)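 Assay methods differ from source to source, frequently being transient luciferase assays in mammalian cell lines. For each receptor–molecule pair, the label responsive (active) applies when the original authors judged the measured signal statistically different from baseline, and non-responsive (inactive) applies otherwise.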

UniProt Q8VGY6 = molecular target: T2, UniProt Q8VGY6
T2 sequence (whole entry): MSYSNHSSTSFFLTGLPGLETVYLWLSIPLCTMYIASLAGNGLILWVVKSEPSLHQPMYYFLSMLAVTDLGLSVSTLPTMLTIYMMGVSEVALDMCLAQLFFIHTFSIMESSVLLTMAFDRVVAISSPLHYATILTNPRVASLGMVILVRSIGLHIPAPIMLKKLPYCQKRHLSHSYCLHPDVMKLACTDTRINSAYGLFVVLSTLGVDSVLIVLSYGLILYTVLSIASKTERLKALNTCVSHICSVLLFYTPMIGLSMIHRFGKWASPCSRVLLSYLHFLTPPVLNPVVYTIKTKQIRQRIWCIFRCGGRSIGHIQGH
In short: as §1

UniProt Q8VGZ2 = molecular target: T3, UniProt Q8VGZ2
T3 sequence (whole entry): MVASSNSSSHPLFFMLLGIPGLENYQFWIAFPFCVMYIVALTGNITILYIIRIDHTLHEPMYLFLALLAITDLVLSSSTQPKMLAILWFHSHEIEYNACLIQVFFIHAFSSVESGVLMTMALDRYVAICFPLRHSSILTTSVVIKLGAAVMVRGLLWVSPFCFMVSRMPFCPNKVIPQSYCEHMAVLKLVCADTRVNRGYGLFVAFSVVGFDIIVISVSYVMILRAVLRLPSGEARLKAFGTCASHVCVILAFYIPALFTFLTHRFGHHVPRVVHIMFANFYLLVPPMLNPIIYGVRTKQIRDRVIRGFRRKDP
In short: as §1

UniProt Q8VGZ7 = molecular target: T4, UniProt Q8VGZ7
T4 sequence (whole entry): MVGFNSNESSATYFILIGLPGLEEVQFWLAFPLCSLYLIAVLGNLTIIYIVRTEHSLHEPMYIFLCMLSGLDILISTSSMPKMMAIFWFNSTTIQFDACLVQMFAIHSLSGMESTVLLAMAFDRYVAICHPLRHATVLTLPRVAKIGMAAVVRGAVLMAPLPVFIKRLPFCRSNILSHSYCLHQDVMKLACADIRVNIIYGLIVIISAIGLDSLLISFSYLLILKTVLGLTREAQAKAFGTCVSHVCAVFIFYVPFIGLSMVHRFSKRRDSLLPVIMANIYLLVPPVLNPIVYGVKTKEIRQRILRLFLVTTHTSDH
In short: as §1

UniProt Q8VH10 = molecular target: T5, UniProt Q8VH10
T5 sequence (whole entry): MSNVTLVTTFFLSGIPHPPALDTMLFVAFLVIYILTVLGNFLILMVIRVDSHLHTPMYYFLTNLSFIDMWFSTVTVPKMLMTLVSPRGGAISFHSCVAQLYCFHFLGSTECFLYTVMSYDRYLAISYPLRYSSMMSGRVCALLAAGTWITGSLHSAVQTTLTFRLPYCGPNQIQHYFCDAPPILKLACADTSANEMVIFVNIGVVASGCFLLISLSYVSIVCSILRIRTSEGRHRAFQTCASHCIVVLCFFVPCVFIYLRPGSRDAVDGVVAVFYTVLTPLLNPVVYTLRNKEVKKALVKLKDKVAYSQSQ
In short: as §1

UniProt Q8VH20 = molecular target: T6, UniProt Q8VH20
T6 sequence (whole entry): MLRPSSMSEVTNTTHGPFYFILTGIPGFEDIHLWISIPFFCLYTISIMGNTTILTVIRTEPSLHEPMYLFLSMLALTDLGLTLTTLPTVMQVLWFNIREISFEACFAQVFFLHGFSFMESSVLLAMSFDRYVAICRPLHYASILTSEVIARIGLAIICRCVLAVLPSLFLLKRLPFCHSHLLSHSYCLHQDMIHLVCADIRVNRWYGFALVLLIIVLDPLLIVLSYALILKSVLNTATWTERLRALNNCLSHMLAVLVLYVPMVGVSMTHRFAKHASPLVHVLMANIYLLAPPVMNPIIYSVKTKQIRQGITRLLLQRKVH
In short: as §1

UniProt Q9EPN9 = molecular target: T7, UniProt Q9EPN9
T7 sequence (whole entry): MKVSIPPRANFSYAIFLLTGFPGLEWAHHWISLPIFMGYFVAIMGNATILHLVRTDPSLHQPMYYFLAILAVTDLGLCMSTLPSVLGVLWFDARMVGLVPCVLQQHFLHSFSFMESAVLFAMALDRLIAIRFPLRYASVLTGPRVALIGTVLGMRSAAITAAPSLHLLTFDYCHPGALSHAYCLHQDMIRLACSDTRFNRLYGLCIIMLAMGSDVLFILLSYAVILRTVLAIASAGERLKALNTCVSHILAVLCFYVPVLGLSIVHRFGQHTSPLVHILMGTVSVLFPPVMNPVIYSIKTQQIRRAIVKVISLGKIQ
In short: as §1

UniProt Q9R0K2 = molecular target: UniProt Q9R0K2
Sequence of UniProt Q9R0K2 (Q9R0K2 as listed by the source): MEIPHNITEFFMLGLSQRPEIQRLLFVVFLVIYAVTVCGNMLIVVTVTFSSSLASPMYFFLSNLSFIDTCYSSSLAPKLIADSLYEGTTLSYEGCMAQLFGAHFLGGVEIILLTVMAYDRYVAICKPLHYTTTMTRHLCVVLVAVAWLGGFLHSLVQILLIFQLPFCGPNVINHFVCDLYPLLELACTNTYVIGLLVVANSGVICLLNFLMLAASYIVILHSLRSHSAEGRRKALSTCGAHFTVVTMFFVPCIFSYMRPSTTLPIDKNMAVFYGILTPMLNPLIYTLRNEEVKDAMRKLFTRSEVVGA
In short: as §1

UniProt Q9WU86 = molecular target: T8, UniProt Q9WU86
T8 sequence (whole entry): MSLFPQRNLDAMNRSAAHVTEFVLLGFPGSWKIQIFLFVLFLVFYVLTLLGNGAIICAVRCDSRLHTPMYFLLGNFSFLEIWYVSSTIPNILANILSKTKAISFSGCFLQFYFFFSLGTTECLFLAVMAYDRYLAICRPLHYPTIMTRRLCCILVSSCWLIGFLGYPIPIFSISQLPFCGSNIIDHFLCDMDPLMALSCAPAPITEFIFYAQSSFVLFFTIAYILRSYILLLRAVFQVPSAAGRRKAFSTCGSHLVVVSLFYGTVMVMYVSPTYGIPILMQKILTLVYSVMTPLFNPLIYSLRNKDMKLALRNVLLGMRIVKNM
In short: as §1

UniProt Q8VH18 = molecular target: T9, UniProt Q8VH18
T9 sequence (whole entry): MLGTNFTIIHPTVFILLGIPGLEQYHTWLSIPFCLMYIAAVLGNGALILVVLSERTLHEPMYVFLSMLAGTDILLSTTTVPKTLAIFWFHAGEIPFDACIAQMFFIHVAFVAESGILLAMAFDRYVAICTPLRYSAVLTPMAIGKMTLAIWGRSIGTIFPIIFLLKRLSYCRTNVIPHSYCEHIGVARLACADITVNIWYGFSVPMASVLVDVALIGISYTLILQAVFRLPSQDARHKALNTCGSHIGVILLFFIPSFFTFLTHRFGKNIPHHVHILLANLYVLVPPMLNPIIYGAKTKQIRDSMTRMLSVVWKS
In short: as §1

UniProt Q924X8 = molecular target: T10, UniProt Q924X8
T10 sequence (whole entry): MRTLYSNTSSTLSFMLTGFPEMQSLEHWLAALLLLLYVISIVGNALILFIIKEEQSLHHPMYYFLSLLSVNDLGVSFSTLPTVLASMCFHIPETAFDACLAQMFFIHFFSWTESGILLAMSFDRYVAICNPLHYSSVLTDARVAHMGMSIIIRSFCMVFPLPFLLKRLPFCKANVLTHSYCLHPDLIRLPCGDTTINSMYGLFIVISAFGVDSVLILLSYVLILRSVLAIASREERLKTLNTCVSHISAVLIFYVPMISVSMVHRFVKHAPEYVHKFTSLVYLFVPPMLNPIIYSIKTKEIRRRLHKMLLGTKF
In short: as §1

UniProt Q99NH4 = molecular target: T11, UniProt Q99NH4
T11 sequence (whole entry): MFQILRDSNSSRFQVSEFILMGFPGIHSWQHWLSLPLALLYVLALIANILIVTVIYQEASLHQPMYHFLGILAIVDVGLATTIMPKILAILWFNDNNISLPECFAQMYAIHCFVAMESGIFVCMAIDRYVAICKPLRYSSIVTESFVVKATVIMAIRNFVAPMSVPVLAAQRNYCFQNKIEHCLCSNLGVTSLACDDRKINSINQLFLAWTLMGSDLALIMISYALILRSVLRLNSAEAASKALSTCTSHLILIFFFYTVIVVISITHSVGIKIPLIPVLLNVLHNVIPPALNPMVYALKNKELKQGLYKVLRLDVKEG
In short: as §1

UniProt Q9WU94 = molecular target: T12, UniProt Q9WU94
T12 sequence (whole entry): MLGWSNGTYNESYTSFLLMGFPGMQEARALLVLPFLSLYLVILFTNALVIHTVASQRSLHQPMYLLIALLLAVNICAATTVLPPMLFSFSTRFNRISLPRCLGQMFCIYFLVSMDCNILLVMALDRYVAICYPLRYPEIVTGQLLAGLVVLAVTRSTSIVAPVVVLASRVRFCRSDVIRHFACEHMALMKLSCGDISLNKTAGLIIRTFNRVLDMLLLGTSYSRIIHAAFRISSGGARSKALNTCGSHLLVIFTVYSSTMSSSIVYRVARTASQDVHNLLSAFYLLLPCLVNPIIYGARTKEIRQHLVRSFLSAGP
In short: as §1

UniProt Q9WVD7 = molecular target: T13, UniProt Q9WVD7
T13 sequence (whole entry): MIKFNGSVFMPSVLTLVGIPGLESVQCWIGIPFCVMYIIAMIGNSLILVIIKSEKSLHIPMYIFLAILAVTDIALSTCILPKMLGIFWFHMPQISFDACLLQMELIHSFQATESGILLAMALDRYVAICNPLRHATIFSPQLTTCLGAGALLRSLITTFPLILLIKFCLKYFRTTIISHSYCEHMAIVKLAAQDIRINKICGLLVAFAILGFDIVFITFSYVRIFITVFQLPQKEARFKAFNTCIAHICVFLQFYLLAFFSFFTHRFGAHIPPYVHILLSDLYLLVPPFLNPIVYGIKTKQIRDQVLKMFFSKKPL
In short: as §1

UniProt Q8VH16 = molecular target: T14, UniProt Q8VH16
T14 sequence (whole entry): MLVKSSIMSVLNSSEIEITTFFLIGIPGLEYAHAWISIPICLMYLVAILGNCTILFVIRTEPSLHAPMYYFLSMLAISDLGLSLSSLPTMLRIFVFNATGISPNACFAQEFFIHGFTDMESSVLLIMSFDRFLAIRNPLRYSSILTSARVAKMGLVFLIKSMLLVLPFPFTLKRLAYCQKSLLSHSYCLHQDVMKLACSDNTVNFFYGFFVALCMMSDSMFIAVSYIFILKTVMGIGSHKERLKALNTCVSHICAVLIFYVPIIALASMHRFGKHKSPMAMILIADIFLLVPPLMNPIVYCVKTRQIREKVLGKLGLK
In short: as §1

UniProt Q8VH21 = molecular target: T15, UniProt Q8VH21
T15 sequence (whole entry): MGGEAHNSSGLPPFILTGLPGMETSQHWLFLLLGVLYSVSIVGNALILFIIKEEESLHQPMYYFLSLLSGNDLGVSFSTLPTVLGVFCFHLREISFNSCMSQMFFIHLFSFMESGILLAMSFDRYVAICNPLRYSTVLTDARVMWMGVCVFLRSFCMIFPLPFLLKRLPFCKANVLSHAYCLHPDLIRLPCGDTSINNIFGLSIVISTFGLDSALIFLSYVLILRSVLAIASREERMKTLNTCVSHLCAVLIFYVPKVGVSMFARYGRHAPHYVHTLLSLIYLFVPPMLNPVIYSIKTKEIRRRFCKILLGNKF
In short: as §1

UniProt Q924H8 = molecular target: T16, UniProt Q924H8
T16 sequence (whole entry): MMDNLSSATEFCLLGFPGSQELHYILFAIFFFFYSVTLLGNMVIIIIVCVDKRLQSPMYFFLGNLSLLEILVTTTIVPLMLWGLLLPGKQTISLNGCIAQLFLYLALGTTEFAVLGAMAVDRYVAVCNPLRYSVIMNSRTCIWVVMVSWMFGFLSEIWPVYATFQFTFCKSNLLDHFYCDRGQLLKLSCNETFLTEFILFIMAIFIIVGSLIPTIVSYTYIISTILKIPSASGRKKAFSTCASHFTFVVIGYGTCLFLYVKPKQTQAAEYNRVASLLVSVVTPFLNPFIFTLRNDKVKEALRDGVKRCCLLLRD
In short: as §1

## CCC(C(=O)O)c1ccccc1 (stereo not drawn)
UniProt Q8VGX8
  odorant receptor agonist call: inactive
UniProt Q8VGY6
  odorant receptor agonist call: inactive
UniProt Q8VGZ2
  odorant receptor agonist call: inactive
UniProt Q8VGZ7
  odorant receptor agonist call: inactive
UniProt Q8VH10
  odorant receptor agonist call: inactive
UniProt Q8VH20
  odorant receptor agonist call: inactive
UniProt Q9EPN9
  odorant receptor agonist call: active
UniProt Q9R0K2
  odorant receptor agonist call: inactive
UniProt Q9WU86
  odorant receptor agonist call: inactive

## O=C(O)CCCBr
UniProt Q8VGX8
  odorant receptor agonist call: inactive
UniProt Q8VH18
  odorant receptor agonist call: inactive
UniProt Q924X8
  odorant receptor agonist call: active
UniProt Q99NH4
  odorant receptor agonist call: inactive
UniProt Q9WU94
  odorant receptor agonist call: inactive
UniProt Q9WVD7
  odorant receptor agonist call: inactive

## C1CCOCC1
UniProt Q8VGZ2
  odorant receptor agonist call: inactive
UniProt Q8VGZ7
  odorant receptor agonist call: inactive
UniProt Q8VH16
  odorant receptor agonist call: inactive
UniProt Q8VH20
  odorant receptor agonist call: inactive
UniProt Q8VH21
  odorant receptor agonist call: inactive
UniProt Q924H8
  odorant receptor agonist call: inactive

## CCC(C)O (stereo not drawn)
UniProt Q8VGZ2
  odorant receptor agonist call: inactive
UniProt Q8VGZ7
  odorant receptor agonist call: inactive
UniProt Q8VH16
  odorant receptor agonist call: inactive
UniProt Q8VH20
  odorant receptor agonist call: inactive
UniProt Q8VH21
  odorant receptor agonist call: inactive
UniProt Q924H8
  odorant receptor agonist call: inactive

## CC1CC=CCCCCCCCCCC(=O)C1 (stereo not drawn)
UniProt Q8VGZ2
  odorant receptor agonist call: inactive
UniProt Q8VGZ7
  odorant receptor agonist call: inactive
UniProt Q8VH16
  odorant receptor agonist call: inactive
UniProt Q8VH20
  odorant receptor agonist call: inactive
UniProt Q8VH21
  odorant receptor agonist call: inactive
UniProt Q924H8
  odorant receptor agonist call: active
